High-throughput results from PubChem.
SUMO1-SIM PPI – SUMO1-SIM interaction modulation; SUMO1 binding to a labelled peptide, TR-FRET, 1 h; AID 602429; P63165; actives 0.33% (n = 360,000); inhibition, % at 20 µM; in the data active = inhibition above about 37%
Target sequence (P63165 whole entry, looked up): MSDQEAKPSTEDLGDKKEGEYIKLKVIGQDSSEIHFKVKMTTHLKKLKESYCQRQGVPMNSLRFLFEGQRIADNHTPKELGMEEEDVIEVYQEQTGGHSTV
CASP6 VEID inh – caspase-6 (human) enzyme inhibition; AID 686996; P55212; actives 0.53% (n = 350,000); purified caspase-6, Z-VEID-R110 cleavage fluorescence; inhibition, % at 12.5 µM;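 active = mean inhibition across replicates at least about 35%, with every replicate also reaching that limit, limit read from the data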;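 note: 0% = median of neutral control wells and 100% = no fluorescence left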
STEP inh – blocks human striatal-enriched tyrosine phosphatase; recombinant STEP, OMFP fluorogenic substrate, fluorescence; inhibition, % at 20 µM; actives 0.25% (n = 360,000); AID 588621;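 active = inhibition at 20 µM, scaled per plate between control wells, above about 37%, limit read from the data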;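 note: 0% = DMSO with enzyme and substrate and 100% = substrate only without enzyme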
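medium = Bis-Tris buffer pH 6.0, 2.5 mM DTT, 0.005% Tween 20 | test system = STEP (striatal-enriched tyrosine phosphatase) enzyme, cell-free | measure = normalized % inhibition | compound dosing = 20 µM, 1% DMSO | also added = 25 µM OMFP | schedule = reaction 20 min, ambient temperature | measured by = fluorescence read at 480 nm ex / 540 nm em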
Scp-1 inhibitor – blocks human Scp-1 phosphatase activity. actives 0.88% (n = 340,000). Q9GZU7. Recombinant Scp1, phosphopeptide, malachite green phosphate absorbance. inhibition, % at 20 µM;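 active = inhibition above about 50% at 20 µM, limit read from the data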;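 note: plate controls were DMSO wells with enzyme for no effect and wells lacking enzyme for full effect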
Target sequence (Q9GZU7 76-261 limits assumed): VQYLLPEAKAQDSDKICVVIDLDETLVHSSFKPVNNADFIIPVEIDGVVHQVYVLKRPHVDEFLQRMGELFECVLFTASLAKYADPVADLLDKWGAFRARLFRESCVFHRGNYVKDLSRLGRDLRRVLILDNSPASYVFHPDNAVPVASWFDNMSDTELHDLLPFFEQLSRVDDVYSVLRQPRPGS
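Test system: SCP-1 phosphatase catalytic domain, residues 76-261 | Compound dosing: One concentration, 20 µM, with 1.0% DMSO | Schedule: 45 min room-temperature reaction, 5 min colour, 30 min stabiliser | Detection: Absorbance at 630 nm | Read-out basis: % inhibition of SCP-1 phosphate liberation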
DNMT1 block – blocks human DNA methyltransferase DNMT1; actives 0.83% (n = 360,000); DNMT1 molecular beacon, Hinp1I cleavage, fluorescence; inhibition (reported as % activation of signal), % at 10 µM; in the data active = inhibition above about 50%
LMPTP block – LMPTP (human) inhibition. actives 0.22% (n = 360,000). recombinant LMPTP-A, OMFP fluorogenic substrate, fluorescence intensity. inhibition, % at 20 µM. AID 651560;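 active = compounds that cut the enzyme signal by at least half of the control window in the single-dose screen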;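 note: plate controls were DMSO wells with enzyme plus substrate for no effect and substrate without enzyme for full effect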
Target sequence (P24666 whole entry, looked up): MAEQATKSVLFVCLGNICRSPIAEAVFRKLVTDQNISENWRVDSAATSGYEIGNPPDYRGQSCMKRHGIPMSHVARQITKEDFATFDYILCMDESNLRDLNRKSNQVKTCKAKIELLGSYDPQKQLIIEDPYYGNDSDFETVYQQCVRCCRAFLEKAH
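Assay system: LMPTP-A, protein tyrosine phosphatase of low molecular weight / Medium: pH 6.0 Bis-Tris buffer with DTT and Triton X-100 / Schedule: 50 min enzyme reaction at room temperature, protected from light / Measured by: endpoint fluorescence intensity from OMFP dephosphorylation / Read-out basis: % inhibition relative to no-enzyme and uninhibited control wells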
Scp1 confirm – Scp-1 (human) inhibition, single-dose confirmed. shares compounds with Scp-1 inhibitor. recombinant SCP-1 catalytic domain, phosphate release, malachite green absorbance. inhibition, % at 20 µM. actives 61% (n = 2,500);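 note: plate controls were DMSO with enzyme for no effect and buffer wells lacking enzyme for full effect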
MG interference – interferes with malachite green readout, flagging false Scp-1 hits. 2,500 tested, under 10 active. Colorimetric interference counterscreen, malachite green absorbance 630 nm. apparent inhibition (interference), % at 20 µM. shares compounds with Scp-1 inhibitor;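 note: compounds added after enzyme reaction finished so only phosphate colour detection is probed; plate controls were DMSO wells with completed Scp-1 reaction for no effect and substrate wells lacking enzyme for full effect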
Scp1 DSF – binds human Scp-1, shifting its melting temperature | AID 540329 | shares compounds with Scp-1 inhibitor | Recombinant SCP1, Sypro Orange thermal shift Tm | actives 25% (n = 1,500) | thermal shift relative to vanadate control, % at 40 µM;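 active = substances whose mean melting-temperature shift, as a percentage of the reference inhibitor's shift, reaches about 5.3%, limit read from the data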;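 note: 0% = Tm of DMSO wells and 100% = Tm with sodium orthovanadate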
Starred values were filed as active, the others as inactive. Most compounds without a hit are left out; they make up all but 1.7% or so of the library.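 Rule for the calls, unless noted: active = inhibition of at least 30% at 20 µM; inactive = the rest.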

Cc1cccc(N2CCN(C(=O)CCCCCn3c(=S)[nH]c4ccc(N5CCOCC5)cc4c3=O)CC2)c1C was read as SUMO1-SIM PPI -30, CASP6 VEID inh -2, STEP inh 8, Scp-1 inhibitor 82*, DNMT1 block -4, LMPTP block 5, Scp1 confirm -13 and MG interference -19.
For CS(=O)(=O)c1ccc(Nc2nc(C(N)Cc3ccccc3)cs2)cc1 (stereo not given) the results were SUMO1-SIM PPI -4, CASP6 VEID inh -1, STEP inh -2, DNMT1 block 2 and LMPTP block -1.
For CCCc1ccc2oc(C(=O)N3CCC(COC)C3)c(C)c2c1 (stereo not given) the results were SUMO1-SIM PPI -2, CASP6 VEID inh -3, STEP inh 2, Scp-1 inhibitor 69*, DNMT1 block -2, LMPTP block 1, Scp1 confirm 3 and MG interference -3.
`CC(=O)N(C)c1ccc(NS(=O)(=O)Cc2ccccc2)cc1` gave SUMO1-SIM PPI -1, STEP inh -1, Scp-1 inhibitor -12, DNMT1 block -7 and LMPTP block 0.
`O=c1nc2ccccc2c2n1CC(CN1CCN(C(c3ccccc3)c3ccccc3)CC1)N2` (stereo not given) gave SUMO1-SIM PPI 0, CASP6 VEID inh -1, STEP inh -3, Scp-1 inhibitor 0, DNMT1 block -1 and LMPTP block 8.
For Cc1nnc(NC(=O)C2CCN(S(=O)(=O)c3cc([N+](=O)[O-])ccc3Cl)CC2)o1 the results were SUMO1-SIM PPI -23, CASP6 VEID inh 0, STEP inh 0, Scp-1 inhibitor -2, DNMT1 block 0 and LMPTP block -1.
For CC1CCc2c(sc(NC(=O)c3ccc(Cn4cc([N+](=O)[O-])cn4)o3)c2C#N)C1 (stereo not given) the results were SUMO1-SIM PPI 5, STEP inh 2, Scp-1 inhibitor 71*, DNMT1 block 42, LMPTP block 5, Scp1 confirm 61*, MG interference -22 and Scp1 DSF 6.4*.
Cc1cccc(N=C2NC(=O)S/C2=C\c2ccco2)c1 was read as SUMO1-SIM PPI -1, CASP6 VEID inh 15, STEP inh 6, Scp-1 inhibitor 49, DNMT1 block 30 and LMPTP block 13.
Screening Cc1noc(C)c1S(=O)(=O)Nc1ccc2c(c1)C(=O)N([C@H](C)CO)C[C@H](C)[C@@H](CN(C)C(=O)NC1CCCCC1)O2 returned SUMO1-SIM PPI 7, CASP6 VEID inh 3, STEP inh -2, Scp-1 inhibitor 56*, DNMT1 block 9, LMPTP block -1, Scp1 confirm 21 and MG interference -6.
For CC1=NN(C(=O)c2c(Br)cnn2C)C(O)(C(F)(F)F)C1 (stereo not given) the results were SUMO1-SIM PPI -1, STEP inh 0, Scp-1 inhibitor -14, DNMT1 block 3 and LMPTP block -2.
`CC1C=CC=CC=CC=CC=CC=CC=CC(OC2OC(C)C(O)C(N)C2O)CC2OC(O)(CC(O)CC(O)C(O)CCC(O)CC(O)CC(=O)OC(C)C(C)C1O)CC(O)C2C(=O)O` (stereo not given) gave SUMO1-SIM PPI 24, STEP inh 2, Scp-1 inhibitor 89*, DNMT1 block 94*, LMPTP block 2, Scp1 confirm 65*, MG interference -14 and Scp1 DSF -9.
Screening Cn1cnnc1SCC(=O)Nc1ccccc1 returned SUMO1-SIM PPI 2, CASP6 VEID inh -1, STEP inh 0, Scp-1 inhibitor -6, DNMT1 block 0 and LMPTP block -2.
`O=C(N/N=C/c1ccnc2ccccc12)c1ccccc1O` gave SUMO1-SIM PPI -25, CASP6 VEID inh 1, STEP inh 4, Scp-1 inhibitor -6, DNMT1 block 2 and LMPTP block 1.
Screening CCOc1ccc(Cl)cc1S(=O)(=O)NCc1cccnc1 returned SUMO1-SIM PPI 2, STEP inh 3, Scp-1 inhibitor -7, DNMT1 block 1 and LMPTP block -1.
Screening Cn1nc(-c2ccccc2)nc1-c1ccccc1 returned SUMO1-SIM PPI 0, CASP6 VEID inh 2, STEP inh -2, Scp-1 inhibitor -3, DNMT1 block 2 and LMPTP block -1.
Screening CC1(C)CC[C@]2(C(=O)O)CC[C@]3(C)C(=CCC4[C@@]5(C)CC[C@H](O)C(C)(C)C5CC[C@]43C)C2C1 (stereo not given in full) returned SUMO1-SIM PPI 5, CASP6 VEID inh 4, Scp-1 inhibitor 56*, DNMT1 block 78*, LMPTP block 25, Scp1 confirm 17 and MG interference 4.
COc1ccccc1OCCOc1ccc(/C=C2\C(=N)N3N=C(S(C)(=O)=O)SC3=NC2=O)cc1 was read as SUMO1-SIM PPI -3, CASP6 VEID inh 1, STEP inh 3, Scp-1 inhibitor 80*, DNMT1 block 1, LMPTP block 12, Scp1 confirm 56*, MG interference -12 and Scp1 DSF 6.9*.
CN=c1nc(-c2ccccc2)n(-c2ccccc2)s1 was read as SUMO1-SIM PPI 3, STEP inh -1, Scp-1 inhibitor 76*, DNMT1 block 0, LMPTP block -1, Scp1 confirm 29 and MG interference -7.
Screening CCCCCCC(=O)N(O)C1CC(=O)N(c2ccc(Br)cc2)C1=O (stereo not given) returned SUMO1-SIM PPI 0, STEP inh 2, Scp-1 inhibitor -1, DNMT1 block -8 and LMPTP block -1.
For CCNC(=O)[C@H]1[C@H](CO)[C@H]2Cn3c(ccc(C4=CCCCC4)c3=O)[C@@H]1N2C(=O)Cc1ccccn1 the results were CASP6 VEID inh -1.
`O=C(CSc1ncnc2sc3c(c12)CCC3)N1CCOCC1` gave SUMO1-SIM PPI 13, CASP6 VEID inh 20, STEP inh 14, Scp-1 inhibitor 54*, DNMT1 block 27, LMPTP block 6, Scp1 confirm 56*, MG interference -10 and Scp1 DSF 1.
Screening O=C(CO/N=C/c1ccccc1OC(F)F)NCc1cccs1 returned SUMO1-SIM PPI -6, STEP inh -1, Scp-1 inhibitor -5, DNMT1 block 0 and LMPTP block -1.
Screening CCC(=O)Nc1ccc2c(c1)C(=O)N(C)C[C@H](OC)[C@H](C)CN(C(=O)Cc1ccccn1)[C@H](C)CO2 returned CASP6 VEID inh -2.
